SUMO1-SIM PPI = SUMO1-SIM interaction modulation; inhibition, % at 20 µM; P63165; AID 602429; hit rate 0.33% among 360,000; SUMO1 binding to a labelled peptide, TR-FRET, 1 h; in the data active = inhibition above about 37%
Target sequence (P63165 whole entry, looked up): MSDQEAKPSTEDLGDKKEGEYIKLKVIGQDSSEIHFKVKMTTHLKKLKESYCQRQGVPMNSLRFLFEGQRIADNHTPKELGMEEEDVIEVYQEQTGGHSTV
LMPTP block = LMPTP (human) inhibition; hit rate 0.22% among 360,000; AID 651560; inhibition, % at 20 µM; P24666; recombinant LMPTP-A, OMFP fluorogenic substrate, fluorescence intensity;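 active = compounds that cut the enzyme signal by at least half of the control window in the single-dose screen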;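 also: plate controls were DMSO wells with enzyme plus substrate for no effect and substrate without enzyme for full effect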
Target sequence (P24666 whole entry, looked up): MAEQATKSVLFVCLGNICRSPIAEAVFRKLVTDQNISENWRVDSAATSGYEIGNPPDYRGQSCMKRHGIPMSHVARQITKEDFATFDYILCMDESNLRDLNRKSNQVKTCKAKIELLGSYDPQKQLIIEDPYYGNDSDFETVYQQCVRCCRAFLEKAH
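Test system: LMPTP-A phosphatase enzyme. Amount: LMPTP-A at 0.625 nM final in the reaction. Reagent: OMFP substrate, 400 µM final. Times: 50 min at room temperature. Signal: endpoint fluorescence intensity from OMFP dephosphorylation. Read-out basis: % inhibition. Benchmarks: no-enzyme and uninhibited controls.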
Scp1 inh = inhibitors of human Scp-1 phosphatase; Q9GZU7; Recombinant Scp1, phosphopeptide, malachite green phosphate absorbance; inhibition, % at 20 µM; hit rate 0.88% among 340,000;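 active = inhibition above about 50% at 20 µM, limit read from the data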;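 also: plate controls were DMSO wells with enzyme for no effect and wells lacking enzyme for full effect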
Target sequence (Q9GZU7 76-261 limits assumed): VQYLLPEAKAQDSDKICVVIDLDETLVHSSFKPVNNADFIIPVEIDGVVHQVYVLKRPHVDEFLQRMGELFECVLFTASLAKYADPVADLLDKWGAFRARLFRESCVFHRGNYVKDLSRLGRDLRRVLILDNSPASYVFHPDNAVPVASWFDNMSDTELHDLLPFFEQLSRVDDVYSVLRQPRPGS
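System: truncated SCP-1 phosphatase (76-261aa); medium: Tris acetate buffer pH 5.5 with MgCl2 and Tween-20; incubation: 45 min room-temperature reaction, 5 min colour, 30 min stabiliser; compound: single 20 µM dose, 1% DMSO; reagent: Phosphorylated 17-residue peptide substrate; read-out: % inhibition at 20 µM; technique: colorimetric free-phosphate detection, absorbance 630 nm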
DNMT1 block = inhibitors of human DNMT1 | DNMT1 molecular beacon, Hinp1I cleavage, fluorescence | inhibition (reported as % activation of signal), % at 10 µM | hit rate 0.83% among 360,000; in the data active = inhibition above about 50%
STEP block = STEP (human) phosphatase inhibition; AID 588621; inhibition, % at 20 µM; hit rate 0.25% among 360,000; recombinant STEP, OMFP fluorogenic substrate, fluorescence; P54829;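 active = inhibition at 20 µM, scaled per plate between control wells, above about 37%, limit read from the data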;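 also: 0% = DMSO with enzyme and substrate and 100% = substrate only without enzyme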
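Material: STEP (striatal-enriched tyrosine phosphatase) enzyme, cell-free | Medium: 50 mM Bis-Tris pH 6.0 with 2.5 mM DTT and 0.005% Tween 20 | Read-out: Percent inhibition scaled to no-enzyme and uninhibited-enzyme controls, plate-pattern corrected | Signal: Fluorescence read at 480 nm ex / 540 nm em | Times: 20 min reaction, room temperature, in the dark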
CSN inh = CSN deneddylation inhibition. Q92905. Purified CSN, SCF-Nedd8-OG deneddylation, fluorescence polarization. inhibition, % at 12.5 µM. hit rate 0.38% among 360,000;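 active = pattern-corrected inhibition above about 35%, with an unprinted fluorescence ratio check between 0.5 and 1.5, limit read from the data, passing the limit was not always enough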;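 also: 0% = enzyme with substrate and 100% = substrate without enzyme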
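Test system: Human Csn5 produced in HEK293T cells | Compound: 12.5 µM single point | Times: 90 min, room temperature | Signal: Fluorescence polarization readout | Read-out basis: % inhibition of substrate cleavage by Csn5 | Controls: no-enzyme wells high, enzyme-with-substrate wells low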
Scp1 confirm = confirmation of human Scp-1 phosphatase inhibitors. recombinant SCP-1 catalytic domain, phosphate release, malachite green absorbance. hit rate 61% among 2,500. shares compounds with Scp1 inh. inhibition, % at 20 µM;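 also: plate controls were DMSO with enzyme for no effect and buffer wells lacking enzyme for full effect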
MG interference = counter-screen for Scp-1 inhibitors: colorimetric interference | shares compounds with Scp1 inh | Colorimetric interference counterscreen, malachite green absorbance 630 nm | apparent inhibition (interference), % at 20 µM | 2,500 tested, under 10 active | AID 540313;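 also: compounds added after enzyme reaction finished so only phosphate colour detection is probed; plate controls were DMSO wells with completed Scp-1 reaction for no effect and substrate wells lacking enzyme for full effect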
Scp-1 Tm shift = validation of human Scp-1 inhibitors by thermal shift binding; shares compounds with Scp1 inh; Recombinant SCP1, Sypro Orange thermal shift Tm; thermal shift relative to vanadate control, % at 40 µM; hit rate 25% among 1,500;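 active = substances whose mean melting-temperature shift, as a percentage of the reference inhibitor's shift, reaches about 5.3%, limit read from the data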;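 also: 0% = Tm of DMSO wells and 100% = Tm with sodium orthovanadate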
An asterisk follows results filed as active; / = no result shown. A selection: hits, their analogues and other compounds. The true share with any hit is near 2%.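 The calls were made as follows, unless noted: active = inhibition of at least 30% at 20 µM; inactive = the rest.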

SMILES | SUMO1-SIM PPI | LMPTP block | Scp1 inh | DNMT1 block | STEP block | CSN inh | Scp1 confirm | MG interference | Scp-1 Tm shift
CCC(C)c1ccccc1NC(=O)c1cccc(-n2cnnn2)c1 (stereo not drawn) | -2.2 | 0.1 | 72.9* | -3.7 | -2.6 | -0.5 | -1.2 | -10.4 | /
CCNC(=S)N/N=C/c1c(C)nn(-c2cccc(Cl)c2)c1Cl | -5.0 | 1.0 | 10.7 | -1.7 | -0.5 | -16.5 | / | / | /
COc1cccc(NC(=O)COC(=O)c2ccc(S(=O)(=O)NCc3ccco3)cc2)c1 | 2.7 | 0.8 | 59.9* | 28.5 | 3.1 | 1.8 | 70.1* | -6.5 | 2.9
CN(Cc1ccccc1)C(=O)COC(=O)/C=C/c1ccco1 | -11.9 | 11.8 | 64.5* | 31.6 | 8.2 | -3.0 | 62.3* | -8.7 | -12.6
CC/C(=N\NC(=O)CNC(=O)/C=C/c1ccco1)c1ccccc1 | 1.5 | 0.0 | 94.4* | 9.9 | -0.1 | 12.5 | 14.5 | -6.0 | /
O=C(Nc1nccs1)c1ccc(Cl)c([N+](=O)[O-])c1 | -24.5 | -0.8 | 0.4 | 2.0 | 0.4 | -0.9 | / | / | /
CCCCCCn1c(-c2ccco2)nc2oc3cc(OC)ccc3c(=O)c2c1=O | -7.0 | 5.3 | 56.0* | 49.1 | 0.8 | 7.9 | 50.4* | -4.9 | 0.2
O=C(Nc1nc2ccsc2c(=O)s1)c1ccc(F)cc1Cl | 14.6 | 0.9 | 54.7* | 15.0 | 12.2 | 8.6 | 38.5* | -9.8 | -10.9
O=C(O)c1cc(S(=O)(=O)N2CCN(S(=O)(=O)c3ccc4ccccc4c3)CC2)ccc1Br | 8.1 | 1.4 | 59.0* | 33.8 | 8.3 | 5.9 | 62.6* | -16.2 | 8.7*
O=C(Cn1ccc(NC(=O)OCc2ccccc2)nc1=O)NCc1ccc2[nH]ccc2c1 | -6.1 | 1.2 | 4.0 | -1.8 | -2.4 | 2.8 | -1.2 | 0.1 | /
CC(C)NC(=O)c1cc2c(-c3ccc(Cl)cc3)nn(C)c2s1 | -1.0 | -0.4 | -15.2 | 4.7 | 2.3 | -6.6 | / | / | /
N#CCC(=O)Nc1ccc(C(=O)OCC(=O)Nc2ccc3ccccc3c2)cc1 | 11.6 | 11.6 | 52.5* | -22.5 | 3.2 | 8.5 | 56.6* | -15.0 | 24.6*
CCOc1ccccc1N1CCN(S(=O)(=O)c2ccc3c4c(cccc24)C(=O)N3)CC1 | 4.5 | 8.1 | 61.3* | 32.4 | 6.5 | 11.8 | 50.3* | -8.2 | 4.7
O=C(NCc1ccc(OC(F)(F)F)cc1)c1cccc2c1C(=O)c1ccc(N3CCCCC3)cc1S2(=O)=O | -19.8 | -0.8 | -2.3 | 19.0 | -41.8 | -72.3 | / | / | /
Cc1cc(C)c(S(=O)(=O)N2CCCOC2CNC(=O)C(=O)NCc2ccco2)c(C)c1 (stereo not drawn) | 0.8 | -1.2 | -9.6 | 0.8 | -3.2 | -14.5 | / | / | /
O=C(COC(=O)/C=C/c1ccco1)Nc1ccc(F)cc1Cl | -6.7 | 1.3 | 50.3* | 24.1 | 6.3 | -1.7 | 36.3* | -19.5 | -11.4
CCOC(=O)C1=CCN(S(=O)(=O)c2ccccc2C)C1c1ccc(F)cc1 (stereo not drawn) | 7.0 | 0.5 | / | -0.1 | 2.7 | -0.9 | / | / | /
CC(C)C[C@@H](CNCC(=O)[C@H](CC(C)C)NC(=O)c1[nH]cnc1C(=O)N[C@H](CN)CC(C)C)NC(=O)c1nc[nH]c1C(=O)N[C@@H](CC(=O)O)C(=O)O | 2.4 | -2.8 | -10.9 | 1.8 | 0.3 | -0.5 | / | / | /
COc1ccc(-n2c(O)c(/C=N/NS(=O)(=O)c3ccc(C)c([N+](=O)[O-])c3)c3ccccc3c2=O)cc1OC | -15.6 | 0.2 | -4.7 | -15.1 | -9.9 | 148.1 | / | / | /
C[n+]1cccc(C(=O)N/N=C/c2ccc3c(c2)OCO3)c1 | -18.6 | -0.1 | 50.1* | 0.5 | 0.6 | -2.6 | 14.8 | -7.1 | /
